An excerpt weighted towards active compounds, which were near 2.9% of everything screened.
SENP7 block = inhibitors of human SENP7 protease; Q9BQF6; recombinant SENP7, Z-RLRGG-aminoluciferin luminescence, 40 min; inhibition, % at 5 µM; 330,000 tested, 1.5% active; AID 434973;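 active means inhibition above about 50% at the single test dose, limit read from the data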;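 further: plate controls were DMSO with enzyme for no effect and no enzyme buffer wells for full effect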
SENP1 inh = SENP1 (human) catalytic domain inhibition | Q9P0U3 | recombinant SENP1 catalytic domain, CyPet-SUMO1-YPet FRET cleavage | inhibition, % at 10 µM | 360,000 tested, 0.21% active | AID 624204;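 active means inhibition at least 30% at 10 µM, raw YFP signal under a set limit, fluorescence ratio 0.5 to 1.5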;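 further: 0% = enzyme with DMSO and 100% = no enzyme wells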
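Controls: no-enzyme wells low, DMSO-plus-enzyme wells high control. Test system: human recombinant His6-tagged SENP1 catalytic domain enzyme. Reagent: SFCypet-SUMO1-SFYpet FRET protein substrate, 25 nM final. Doses: one dose per compound, 10 µM, 0.5% DMSO. Detection: FRET, CFP and YFP emission. Timing: 50 min reaction at room temperature.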
SENP8 block-1 = SENP8 protease inhibition | AID 2540 | Q96LD8 | purified SENP8, Z-RLRGG-aminoluciferin cleavage, luminescence | inhibition, % at 10 µM | 330,000 tested, 1.2% active; in the data active means inhibition above about 50%
SENP8 block-2 = SENP8 (human) protease inhibition; Q96LD8; recombinant SENP8, Nedd8 substrate fluorescence; inhibition, % at 20 µM; 360,000 tested, 0.64% active; AID 602440; in the data active means inhibition mostly above about 40%, no sharp cut-off; inactive means mostly below about 27%
SENP6 block = inhibitors of human SENP6 protease; AID 2599; Recombinant SENP6 catalytic domain, aminoluciferin luminescence; Q9GZR1; 330,000 tested, 1.8% active; inhibition, % at 10 µM;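 active means inhibition above about 50% at the single tested dose, limit read from the data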;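 further: plate controls were DMSO wells with enzyme for no effect and DMSO wells lacking enzyme for full effect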
Apaf-1 inh = human Apaf-1 inhibition; reconstituted apoptosome caspase-3 activity, DEVD-Rh110 fluorescence; O14727; inhibition, % at 20 µM; 330,000 tested, 0.71% active; AID 489030; active means inhibition of at least 40% at 20 µM;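 further: plate controls were DMSO wells for no effect and DEVD-CHO caspase inhibitor wells for full effect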
Target sequence (O14727 whole entry, looked up): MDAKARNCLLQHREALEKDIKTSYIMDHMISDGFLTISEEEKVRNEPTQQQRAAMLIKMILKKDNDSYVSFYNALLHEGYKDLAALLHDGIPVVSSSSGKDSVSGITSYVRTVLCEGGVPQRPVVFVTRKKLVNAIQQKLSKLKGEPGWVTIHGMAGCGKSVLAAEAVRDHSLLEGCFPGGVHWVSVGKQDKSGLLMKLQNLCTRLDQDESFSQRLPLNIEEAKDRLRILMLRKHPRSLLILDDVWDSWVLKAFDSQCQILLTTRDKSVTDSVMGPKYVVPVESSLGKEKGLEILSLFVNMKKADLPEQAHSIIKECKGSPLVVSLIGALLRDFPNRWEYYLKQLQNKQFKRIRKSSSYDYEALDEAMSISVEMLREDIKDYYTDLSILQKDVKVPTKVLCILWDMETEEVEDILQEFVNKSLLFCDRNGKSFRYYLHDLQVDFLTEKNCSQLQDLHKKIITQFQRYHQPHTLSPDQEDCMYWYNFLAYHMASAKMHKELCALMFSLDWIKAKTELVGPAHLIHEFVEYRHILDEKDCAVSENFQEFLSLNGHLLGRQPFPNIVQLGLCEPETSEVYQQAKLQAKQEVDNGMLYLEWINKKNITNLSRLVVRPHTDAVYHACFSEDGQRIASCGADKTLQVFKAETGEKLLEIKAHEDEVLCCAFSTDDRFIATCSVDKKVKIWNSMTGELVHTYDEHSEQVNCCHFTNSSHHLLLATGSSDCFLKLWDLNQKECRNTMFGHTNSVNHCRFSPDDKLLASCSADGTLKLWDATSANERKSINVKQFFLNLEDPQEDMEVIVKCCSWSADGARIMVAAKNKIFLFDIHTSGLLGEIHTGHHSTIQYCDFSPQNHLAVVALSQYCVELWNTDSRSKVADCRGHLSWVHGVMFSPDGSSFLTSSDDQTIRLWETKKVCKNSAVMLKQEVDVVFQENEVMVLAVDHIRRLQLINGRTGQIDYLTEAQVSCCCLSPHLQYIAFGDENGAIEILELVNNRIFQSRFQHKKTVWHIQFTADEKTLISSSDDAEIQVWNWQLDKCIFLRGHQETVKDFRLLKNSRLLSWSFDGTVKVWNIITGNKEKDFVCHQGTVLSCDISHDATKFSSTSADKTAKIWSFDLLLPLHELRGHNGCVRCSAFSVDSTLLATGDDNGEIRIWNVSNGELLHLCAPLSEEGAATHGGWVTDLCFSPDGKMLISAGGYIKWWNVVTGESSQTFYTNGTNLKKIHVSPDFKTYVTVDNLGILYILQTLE
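Medium: Hepes buffer, pH 7.5 / System: biochemical Apaf-1 apoptosome reconstitution / Measured by: Rh110 fluorescence, excitation 480 nm, emission 540 nm / Times: compound with Apaf-1, dATP, procaspase-3 30 min, then 50 min reaction, room temperature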
SENP8 confirm = human SENP8 inhibition, confirmed; shares compounds with SENP7 block; Recombinant SENP8, Z-RLRGG-aminoluciferin luminescence, 60 min; inhibition, % at 12.5 µM; 6,200 tested, 40% active;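 active means mean inhibition across replicates above about 50%, limit read from the data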
SENP6 confirm = human SENP6 inhibition, confirmed | shares compounds with SENP7 block | recombinant SENP6, Z-RLRGG-aminoluciferin luminescence | inhibition, % at 12.5 µM | 6,200 tested, 58% active
SENP7 conf = confirmation of human SENP7 protease inhibitors; recombinant SENP7, Z-RLRGG-aminoluciferin luminescence, 40 min; shares compounds with SENP7 block; inhibition, % at 12.5 µM; 6,200 tested, 69% active
Casp3 SENP sel = selectivity test for SENP inhibitors: human caspase-3 inhibition | AID 488918 | 6,200 tested, 60% active | purified caspase-3, Z-DEVD-aminoluciferin luminescence, 60 min | shares compounds with SENP7 block | inhibition, % at 12.5 µM;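 active means mean inhibition above about 50%, limit read from the data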;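 further: plate controls were enzyme with DMSO for no effect and wells without caspase-3 for full effect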
Luc interf = interferes with luciferase luminescence in SENP counter-screen; inhibition, % at 12.5 µM; 6,200 tested, 39% active; Pre-incubated SENP8/Z-RLRGG-aminoluciferin, luciferase luminescence interference; shares compounds with SENP7 block;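 active means mean inhibition above about 50% when retested at one dose, limit read from the data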;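 further: plate controls were DMSO wells with completed reaction for no effect and substrate without enzyme for full effect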
* marks the source's active call; other numbers are inactive results; x = not tested or not shown.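 How the source made its calls, unless noted: active means mean inhibition above about 50% in the one-dose retest (limit read from the data); inactive means the rest.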

SMILES	SENP7 block	SENP1 inh	SENP8 block-1	SENP8 block-2	SENP6 block	Apaf-1 inh	SENP8 confirm	SENP6 confirm	SENP7 conf	Casp3 SENP sel	Luc interf
c1ccc2cc(OCc3nc4ccccc4[nH]3)ccc2c1	76.6*	0.9	79.8*	5.3	87.1*	-3.3	47.0	68.4*	94.7*	66.5*	39.8
CC1(C(=O)Nc2ccc3nc[nH]c3c2)CCN1C(=O)C1(c2ccccc2)CCCC1 (centres undefined)	x	0.8	x	27.0	x	x	x	x	x	x	x
CC(=O)Nc1ccc(-c2cc(N)n(-c3ccccc3)n2)cc1	57.9*	-7.1	37.6	-66.8	55.5*	-12.0	44.8	44.5	77.8*	79.8*	62.1*
N/C(=N\OC(=O)c1ccc(Cl)c(Cl)c1)c1cccnc1	64.2*	1.4	23.9	17.0	67.0*	17.7	17.0	21.7	30.7	31.3	15.2
Brc1ccc(OCc2nc3ccccc3[nH]2)cc1	65.6*	-8.4	56.1*	14.0	62.1*	27.2	49.1	46.1	85.0*	58.4*	11.2
COc1ccc(CCNC(=O)COC(=O)c2cc(S(=O)(=O)N3CCCC3)ccc2O)cc1	-0.3	-0.5	-12.9	-482.4	-5.2	11.1	x	x	x	x	x
CCCCCCN(C(=O)CCCCCN1C(=O)NC(c2ccc(-c3ccccc3)cc2)C(C(=O)OCc2ccccc2)=C1C)C(C)C(=O)NCCCC (centres undefined)	-6.5	x	15.4	x	-1.7	17.3	x	x	x	x	x
Nc1c2c(nc3sc4c(c13)CCCC4)-c1ccccc1CC2	90.4*	-11.1	92.4*	-399.1	92.0*	18.2	19.5	93.3*	95.5*	81.5*	6.2
CC(=O)c1cccc(NC(=O)c2cccc3c(-c4cccnc4)coc23)c1	x	2.3	x	11.4	x	x	x	x	x	x	x
Nc1ccc2nc(-c3ccccc3)cnc2c1	42.4	-39.5	52.5*	-369.1	67.1*	9.8	41.1	67.6*	88.0*	73.8*	71.0*
Nc1ccccc1C(=O)N1CCc2ccccc21	-15.9	1.6	14.0	-42.5	55.1*	-2.8	42.0	36.2	25.4	42.8	55.0*
Cc1c(NC(=O)c2cc(C(C)C)on2)c(=O)n(-c2ccccc2)n1C	3.6	0.5	-3.1	7.0	-10.2	-22.0	x	x	x	x	x
Cc1ccc(Nc2nc(NCCO)c3ccccc3n2)cc1C	1.5	-0.3	-5.4	-269.8	-12.3	20.4	x	x	x	x	x
O=C(Nc1ccccc1)Nc1nnc(-c2ccccc2)s1	-5.8	-1.1	-5.6	-249.2	-12.4	-19.3	x	x	x	x	x
CC1CCN(S(=O)(=O)N2CCC(C(=O)NCc3ccc(F)cc3Cl)CC2)CC1	x	1.9	x	12.0	x	x	x	x	x	x	x
O=C(Nc1ccc(Cl)cc1)Nc1ccccc1C(=O)NCc1ccco1	95.9*	1.1	84.4*	-115.3	90.8*	-8.9	80.2*	81.3*	98.8*	78.3*	78.0*
COc1ncnc2sc(-c3ccccc3)cc12	98.6*	-2.7	96.8*	2.8	93.2*	2.1	96.0*	95.3*	99.9*	95.1*	91.6*
COC(=O)C(CO)Nc1ncnc2onc(-c3ccc(F)cc3)c12 (centres undefined)	-4.0	0.0	-3.9	1.0	-12.1	3.9	x	x	x	x	x
O=C(Nc1nc2ccc(F)cc2s1)c1ccccn1	99.5*	x	95.1*	x	95.1*	10.8	92.4*	98.3*	101.8*	96.4*	48.5
Cc1ccc(C(=O)N/N=C/c2ccc(OC(=O)c3ccccc3Cl)cc2)cn1	-6.0	-0.1	-16.0	13.9	-12.7	1.6	x	x	x	x	x
O=[N+]([O-])c1nn(-c2ccc3c(c2)OCCO3)n(O)c1=NCc1ccccc1Cl	63.7*	0.6	8.5	17.2	27.4	-10.5	10.3	31.7	64.6*	12.9	7.0
O=c1[nH]nc(CNc2ccc(C(F)(F)F)cc2)c2ccccc12	-4.9	2.2	-4.4	25.3	-9.2	-0.5	x	x	x	x	x
CC1OC(c2ccccc2)OC2COC(c3ccccc3)OC12 (centres undefined)	x	0.8	x	1.7	x	x	x	x	x	x	x
O=[N+]([O-])c1ccc2nc(-c3ccccc3[N+](=O)[O-])[nH]c2c1	-1.0	0.8	2.0	30.0	6.8	7.5	x	x	x	x	x
O=Nc1[nH]c(=O)c(/C=C(\O)c2ccccc2)nc1NO	58.0*	-2.4	44.1	26.3	56.1*	15.6	68.5*	63.8*	85.9*	93.2*	70.1*
SMILES	SENP7 block	SENP1 inh	SENP8 block-1	SENP8 block-2	SENP6 block	Apaf-1 inh	SENP8 confirm	SENP6 confirm	SENP7 conf	Casp3 SENP sel	Luc interf
COc1ccc2oc(-c3ccco3)cc(=O)c2c1	80.1*	5.0	60.7*	-462.1	80.8*	-22.3	10.1	26.4	49.1	54.9*	8.6
COc1ccc(N(C)S(=O)(=O)c2cccc(C(=O)OCC(=O)N(C)c3ccccc3)c2)cc1	6.8	2.4	4.6	2.9	-8.3	19.2	x	x	x	x	x
C[C@@H]1CN([C@@H](C)CO)C(=O)c2cc(-c3ccncc3)cnc2O[C@H]1CN(C)C(=O)c1cccc(F)c1	x	0.1	x	9.8	x	x	x	x	x	x	x
CC(=O)/C(N=Nc1ccc2c(c1)OCCO2)=C(\C)O	82.3*	14.6	74.9*	18.4	78.6*	12.9	80.9*	80.4*	96.0*	91.5*	60.2*
O=C(Nc1nc2ccccc2[nH]1)c1ccccc1OC(F)F	91.4*	1.4	83.9*	-250.5	90.8*	2.5	87.1*	88.2*	99.6*	95.1*	89.5*
CCN(CC(=O)Nc1ccc2c(c1)OCCO2)C(=O)CCc1ccccc1Cl	-6.2	-0.5	5.2	14.5	1.2	-1.7	x	x	x	x	x
C[C@H](CO)N1C[C@H](C)[C@H](CN(C)S(=O)(=O)c2ccc(C#N)cc2)OCc2cnnn2CCCC1=O	x	0.6	x	8.4	x	x	x	x	x	x	x
O=[N+]([O-])c1cc(NCCO)c(N2CCCCCC2)c2nonc12	12.3	-28.3	44.2	15.5	56.0*	8.6	-2.1	2.1	-2.5	-3.0	-2.9
COc1ccccc1NC(=O)c1cc2ccccc2o1	43.9	-1.8	33.7	29.4	56.6*	10.1	45.6	42.1	78.4*	49.9	54.3*
COc1cc(OC)c2c(=O)cc(-c3ccccc3)oc2c1	56.8*	5.1	45.5	-229.0	59.2*	13.1	64.0*	60.7*	82.5*	77.3*	67.6*
CC(C)C(NC(=O)c1ccc(F)cc1)C(=O)N1CCN(c2ccccn2)CC1 (centres undefined)	-12.3	1.0	-9.9	-20.7	4.7	-5.1	x	x	x	x	x
Cc1ccc(NC(=O)c2ocnc2C)cc1Cl	83.3*	-5.0	60.5*	14.3	81.2*	-26.7	76.4*	76.6*	94.0*	83.0*	46.7
Cc1cc(N2Cc3ccccc3C2)ccc1C=O	10.9	0.0	49.7	-2.3	56.7*	-5.7	45.1	72.8*	93.0*	80.2*	28.3
